The subject of series [1] is MCF7. The series can be described thus: Reversal of estrogen-induced proliferation in estrogen-sensitive human MCF7 cells at 0.5 uM after 8 days relative to control. In kind it is functional, cell-based. The essentials:
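Antiestrogenic test: MCF-7 cells plated in phenol red-free DME-F12 with charcoal-stripped FBS; two days later incubated 8 days with E₂ (0.1 nM) plus compound (0.5 μM), pure antiestrogen EM-139 (0.5 μM) as reference, medium changed every second day. CellTiter 96 Aqueous read-out; triplicate, mean ± SEM.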

Series [2] concerns the target T1, 17-beta-hydroxysteroid dehydrogenase type 1 (Homo sapiens, UniProt P14061).
T1 sequence (P14061 whole entry): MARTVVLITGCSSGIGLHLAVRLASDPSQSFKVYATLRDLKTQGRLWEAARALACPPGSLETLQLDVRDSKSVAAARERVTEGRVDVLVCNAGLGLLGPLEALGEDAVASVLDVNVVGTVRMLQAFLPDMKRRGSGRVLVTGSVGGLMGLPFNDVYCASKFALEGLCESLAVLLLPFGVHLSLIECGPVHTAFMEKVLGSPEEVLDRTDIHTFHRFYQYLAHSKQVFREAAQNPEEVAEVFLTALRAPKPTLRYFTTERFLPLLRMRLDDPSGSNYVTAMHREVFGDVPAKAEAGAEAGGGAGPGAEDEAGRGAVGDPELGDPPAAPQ
The series is described as follows: Inhibition of 17beta-HSD1 in human T47D cells assessed as inhibition of transformation of [14C]-estrone into [14C]estrogen. Type of series: cell-based.

In series [3] the test system is T47D. The series is described as follows: Reduction of estrone-induced human T47D cell growth at 0.5 uM after 8 days relative to control. Type of series: functional. On the set-up: scale not given: the % may be the effect or the level left. Put shortly:
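T-47D cells in estrogen-free phenol red-free RPMI with insulin and 5% charcoal-stripped FBS, grown 8 days with E₁ (0.01, 0.1, 1 or 5 nM) plus inhibitor (0.05–1 μM), medium changed every 2 days. Proliferation by CellTiter 96 Aqueous assay; growth without E₁ and inhibitor = 100%. Triplicate, mean ± SEM; Duncan–Kramer test.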

Series [4] has as its target T2, 17-beta-hydroxysteroid dehydrogenase type 2 (Homo sapiens) (UniProt P37059).
T2 sequence (whole entry): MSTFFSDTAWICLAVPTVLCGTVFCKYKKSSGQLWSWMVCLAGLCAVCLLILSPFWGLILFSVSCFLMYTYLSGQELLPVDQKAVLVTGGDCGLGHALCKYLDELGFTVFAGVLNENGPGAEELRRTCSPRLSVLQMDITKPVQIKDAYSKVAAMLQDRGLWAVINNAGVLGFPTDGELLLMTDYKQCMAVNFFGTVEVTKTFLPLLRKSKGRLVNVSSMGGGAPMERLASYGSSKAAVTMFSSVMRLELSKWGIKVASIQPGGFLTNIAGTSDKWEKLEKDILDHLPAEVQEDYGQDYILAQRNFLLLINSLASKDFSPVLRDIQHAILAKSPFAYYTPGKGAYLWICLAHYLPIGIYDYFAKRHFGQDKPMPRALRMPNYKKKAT
The series is described as follows: Inhibition of 17beta-HSD2 over-expressed in HEK293 cells assessed as inhibition of transformation of [14C]-estrogen into [14C]-estrone at 10 uM. Type of series: cell-based.

Series [5] relates to T47D. The series is described as follows: Antiproliferative activity against estrogen receptor positive human T47D cells at 0.01 uM after 8 days relative to control. In kind it is functional, cell-based. Put shortly: (§1)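 Estrogen-starved cells, resuspended in phenol red-free medium (RPMI for T-47D, DME-F12 for MCF-7) with insulin (50 ng/mL) and 5% dextran-coated charcoal-treated FBS, seeded 3000 cells/well. After 48 h medium replaced with compound dilutions (0.01, 0.1, 1 μM), renewed every 2 days for 8 days. Growth read by CellTiter 96 Aqueous assay; control = 100%; triplicate, mean ± SEM.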

Series [6] concerns MCF7. The series is described as follows: Antiproliferative activity against estrogen receptor positive human MCF7 cells at 0.1 uM after 8 days relative to control. Type of series: functional. Put shortly:
as §1

In series [7] the test system is T47D. The series is described as follows: Antiproliferative activity against estrogen receptor positive human T47D cells at 1 uM after 8 days relative to control. Type of series: functional. Put shortly: as §1
Series [8] has as its system T47D. The series can be described thus: Antiproliferative activity against estrogen receptor positive human T47D cells at 0.1 uM after 8 days relative to control. Type of series: functional, cell-based. The essentials:
as §1

Substrate in series [9]: C[C@]12CC[C@@H]3c4ccc(O)cc4CC[C@H]3[C@@H]1CC[C@@H]2O
Substrate in series [10]: C[C@]12CC[C@@H]3c4ccc(O)cc4CC[C@H]3[C@@H]1CCC2=O

Active and inactive are the calls of the source. No cut-off for these calls is given here.

For the molecule `CCCCN(C)C(=O)CCCCCCCCCC[C@@H]1Cc2cc(O)ccc2[C@H]2CC[C@]3(C)[C@@H](O)[C@H](Cl)C[C@H]3[C@H]12`, the outcome with MCF7 [1] was Active.
Turning to `C[C@]12CC[C@@H]3c4ccc(O)cc4CC[C@H]3[C@@H]1C[C@H](Cc1cccc(C(N)=O)c1)[C@@H]2O`, the half-inhibitory concentration (IC50) – broadly, the midpoint of a concentration-inhibition curve – in series [2] was determined as 44 nM. Also, in the series on T47D [3], the Activity came out at 62%. The result (with MCF7 [1]; in [4]) was inactive.
With `C[C@]12CC[C@@H]3c4ccccc4CC[C@H]3[C@@H]1C[C@H](Cc1cccc(C(N)=O)c1)[C@@H]2O`, the result in the series with T47D [5] and in the series on T47D [8] was inactive. The Activity with MCF7 [6] came out at 31%; in the series on T47D [7] it was 47%.
`C[C@]12CC[C@@H]3c4ccc(O)cc4CC[C@H]3[C@@H]1C[C@H](Cc1cccc(C(N)=O)c1)C2=O`: the concentration for half-maximal inhibition (IC50) in [2] was found to be 171 nM.
For the molecule `COc1cc2c(cc1O)CC[C@@H]1[C@@H]2CC[C@]2(C)[C@@H](O)[C@@H](Cc3cccc(C(N)=O)c3)C[C@@H]12`, the outcome in the series on T47D [5] and in the series with T47D [8] was inactive. In addition, the results for the Activity in the series with MCF7 [6] and with T47D [7] were 21% and 41%, respectively.

B1: 17-beta-hydroxysteroid dehydrogenase type 1 (Homo sapiens), P14061 (protein)
chain: T1 sequence (P14061 whole entry)
As for B1, the values for the Km in series [9] and in series [10] were 4.6 µM and 0.03 µM, respectively.

The values above are taken from ChEMBL document CHEMBL1143127 (Bioorg Med Chem, 2008).
